# ChEMBL document CHEMBL1127834, “Naphthalenic lignan lactones as selective, nonredox 5-lipoxygenase inhibitors. Synthesis and biological activity of (methoxyalkyl)thiazole and methoxytetrahydropyran hybrids” (J Med Chem, 1994)
# Columns and labels:
# [1] = organism: Homo sapiens; assay: In vitro inhibition of LTB4 formation in human whole blood(HWB); format: functional
# [2] = organism: Homo sapiens; assay: In vitro inhibition of LTB4 formation in human peripheral blood polymorphonuclear leukocytes (HPMN); format: functional
# [3] = molecular target: T1, Polyunsaturated fatty acid 5-lipoxygenase (Homo sapiens, UniProt P09917); assay: In vitro potency against human 5-Lipoxygenase
# T1 sequence (P09917 whole entry): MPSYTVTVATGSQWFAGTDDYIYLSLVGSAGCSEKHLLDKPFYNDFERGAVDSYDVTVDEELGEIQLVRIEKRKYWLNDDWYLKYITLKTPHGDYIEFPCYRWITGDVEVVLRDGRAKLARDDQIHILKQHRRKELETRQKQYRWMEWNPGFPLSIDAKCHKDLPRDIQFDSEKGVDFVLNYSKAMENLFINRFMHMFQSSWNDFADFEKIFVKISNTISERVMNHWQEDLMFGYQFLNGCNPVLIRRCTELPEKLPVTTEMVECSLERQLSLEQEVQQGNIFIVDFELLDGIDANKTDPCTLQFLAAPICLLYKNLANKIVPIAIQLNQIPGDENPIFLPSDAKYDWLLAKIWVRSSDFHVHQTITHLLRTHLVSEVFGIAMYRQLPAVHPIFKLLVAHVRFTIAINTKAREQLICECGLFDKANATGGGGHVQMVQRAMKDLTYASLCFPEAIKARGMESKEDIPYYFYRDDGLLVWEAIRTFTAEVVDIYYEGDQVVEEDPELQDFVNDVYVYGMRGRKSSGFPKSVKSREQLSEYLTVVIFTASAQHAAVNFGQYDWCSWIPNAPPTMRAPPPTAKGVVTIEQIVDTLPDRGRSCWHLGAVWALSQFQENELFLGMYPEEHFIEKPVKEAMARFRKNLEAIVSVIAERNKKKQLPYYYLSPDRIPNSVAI
# In short: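 Soluble cell-free fraction of Sf9 cells expressing recombinant human 5-LO (10 μg protein/mL). Conjugated diene formation followed at A234. Inhibitors added from 500-fold DMSO stocks.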
# [4] = system: Monkey; assay: Inhibition of antigen-induced bronchoconstriction in allergic squirrel monkeys at 0.3 mg/kg; format: functional; details: in Saimiri
# In short: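 Allergic squirrel monkeys dosed orally at 0.3 mg/kg 4 h before aerosol challenge with Ascaris antigen. Read-outs were the increase in airway resistance (RL) and the decrease in dynamic compliance (Cdyn).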
# [5] = organism: Rattus norvegicus; assay: Dose-dependent inhibition of LTB4 by the compound after 3h of oral pretreatment in rat pleural; format: functional
# [6] = organism: Rattus norvegicus; assay: Dose-dependent inhibition of LTB4 by the compound after 2 hr of oral pretreatment in rat pleural; format: functional
# [7] = Cmax value of compound was determined after 1 hr; format: ADME, organism-based; details: in vivo
# In short: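 Male Sprague-Dawley rats (2), starved overnight, dosed orally at 50 mg/kg as a solution in 0.5% methocel. Jugular vein blood sampled at 0, 0.5, 1, 2, 4, 6 and 8 h. Plasma proteins precipitated with an equal volume of acetonitrile. Supernatant analysed by reversed-phase HPLC for the lactone.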
IC50 [1] [nM],IC50 [2] [nM],IC50 [3] [nM],Cmax [7] [µM],SMILES,inhibition in vivo at 0.3 mg/kg [4] [%],ED50 [5] [mg/kg],ED50 [6] [mg/kg]
700,4.4,–,–,CCC(OC)(c1cccc(OCc2ccc3ccccc3c2)c1)c1nccs1 (configuration not stated) [ZM-211965],–,–,–
50,0.9,20,–,COC1(c2cccc(OCc3ccc4c(-c5ccccc5)c5c(cc4c3)C(=O)OC5)c2)CCOCC1,–,–,–
> 3000,11,–,–,CCC(OC)(c1cccc(COc2ccc3ccccc3c2)c1)c1nccs1 (configuration not stated),–,–,–
700,2.2,50,–,CCC(OC)(c1cccc(OCc2ccc3c(-c4ccccc4)c4c(cc3c2)C(=O)OC4)c1)c1nccs1 (configuration not stated),–,–,–
1500,55,1000,–,COC1(c2cccc(COc3ccc4ccccc4c3)c2)CCOCC1,–,–,–
–,–,–,–,COC1(c2cccc(COc3ccc4c(-c5ccccc5)c(CO)c(C(=O)[O-])cc4c3)c2)CCOCC1.[Na+],95,0.6,–
–,–,5000,–,CC(C)(C)Sc1c(CC(C)(C)C(=O)O)n(Cc2ccc(Cl)cc2)c2ccc(OCc3ccc4ccccc4n3)cc12 [QUIFLAPON],–,–,0.5
60,1.2,10,–,COC1(c2cccc(OCc3ccc4ccccc4c3)c2)CCOCC1,–,–,–
2000,–,–,–,CC(c1cc2ccccc2s1)N(O)C(N)=O (configuration not stated) [ZILEUTON],–,–,–
1400,4.8,160,–,CCC(OC)(c1cccc(COc2ccc3c(-c4ccccc4)c4c(cc3c2)C(=O)OC4)c1)c1nccs1 (configuration not stated),–,–,–
50,1.5,–,4,COC1(c2cccc(COc3ccc4c(-c5ccccc5)c5c(cc4c3)C(=O)OC5)c2)CCOCC1,–,–,–
